M1 PAM parental: counter-screen for M1 PAMs: effect in parental CHO-K1 cells. ATP EC20, Fluo-8 calcium fluorescence; 0% at ATP EC20, 100% at ATP max. activation, % at 3 µM. actives 0.02% (n = 360,000). AID 602247;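 active = activation above the run cutoff, the mean activation of all test compounds plus 3 SD, cut at about 40% in these data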;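 also: peak over basal fluorescence ratio in a 140 s read after ATP addition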
M1 ag parental: counter-screen for M1 agonists: effect in parental CHO-K1 cells | Fluo-8 calcium fluorescence; scaled to maximal ATP response, vehicle zero | activation, % at 3 µM | actives 0.48% (n = 360,000) | AID 602248; in the data active = activation above about 15%;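 also: untransfected CHO-K1 host cells lacking M1 receptor as counterscreen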
CHO parental Ca: counter-screen for OX1R antagonists: effect in parental CHO cells | parental CHO-K1, ATP-induced calcium, Fluo-8 fluorescence | inhibition, % at 5.6 µM | actives 0.63% (n = 330,000) | AID 463079;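 active = inhibition above that plate's mean sample inhibition plus 3 SD, cut at about 26% in these data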;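 also: 0% = ATP-challenged DMSO wells and 100% = DMSO wells without ATP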
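Material: Parental CHO cells | Reagent: ATP | Compound dosing: Single nominal dose of 5.6 µM per compound | Detection: Intracellular calcium via Fluo-8 no-wash fluorescent dye | Read-out: % inhibition of ATP-induced calcium mobilization | Benchmarks: Low control ATP plus DMSO, high control DMSO only | Replicates: Singlicate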
CHO-K1 Ca antag: counter-screen for M1 antagonists: effect in parental CHO-K1 cells; ATP-induced calcium, Fluo-8 fluorescence; inhibition, % at 3 µM; actives 0.6% (n = 360,000); AID 602250;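 active = inhibition above a per-plate cutoff, the plate's mean sample inhibition plus 3 SD, cut at about 24% in these data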;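 also: 0% = DMSO plus EC80 ATP and 100% = DMSO alone without ATP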
OX1R antag-1: blocks the human orexin 1 receptor. actives 1.8% (n = 330,000). O43613. inhibition, % at 6.6 µM. OX1R-expressing cells, FRET antagonist read-out. AID 485270; in the data active = inhibition mostly above about 38%, no sharp cut-off; inactive = mostly below about 40%;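 also: 0% = agonist challenge alone and 100% = reference antagonist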
Target sequence (O43613 whole entry, looked up): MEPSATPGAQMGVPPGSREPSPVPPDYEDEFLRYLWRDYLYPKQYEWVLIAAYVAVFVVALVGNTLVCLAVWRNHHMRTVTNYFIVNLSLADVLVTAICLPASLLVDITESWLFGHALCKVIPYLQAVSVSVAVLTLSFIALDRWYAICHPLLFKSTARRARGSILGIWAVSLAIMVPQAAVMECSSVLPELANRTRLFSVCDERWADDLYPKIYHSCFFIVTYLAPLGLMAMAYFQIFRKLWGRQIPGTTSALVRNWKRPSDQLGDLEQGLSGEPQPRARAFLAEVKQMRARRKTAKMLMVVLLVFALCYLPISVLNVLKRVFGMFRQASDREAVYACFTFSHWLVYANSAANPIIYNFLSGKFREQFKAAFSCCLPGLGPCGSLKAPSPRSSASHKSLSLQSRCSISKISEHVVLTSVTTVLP
OX1R antag-2: antagonists of human orexin 1 receptor | O43613 | CHO/OX1R cells, Fluo-8 calcium fluorescence, orexin A | inhibition, % at 5 µM | actives 0.43% (n = 330,000);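 active = inhibition above its plate's threshold, mean inhibition of all tested compounds on the plate plus 3 SD, cut at about 37% in these data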;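 also: 0% = orexin A challenge wells and 100% = SB-334867-A antagonist wells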
OX1R HTRF conf: confirmation of human orexin 1 receptor antagonists, HTRF format | shares compounds with OX1R antag-1 | OX1R-expressing cells, HTRF antagonist assay | inhibition, % at 6.6 µM | actives 49% (n = 1,800) | AID 492964; in the data active = inhibition above about 55%;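 also: CHO cells expressing OX1R stimulated with orexin A at about EC80; 0% = agonist challenge alone and 100% = reference antagonist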
CHO-K1 HTRF: counter-screen: parental CHO-K1 HTRF response | shares compounds with OX1R antag-1 | parental CHO-K1 cells, HTRF counterscreen | inhibition, % at 6.6 µM | actives 48% (n = 1,800) | AID 493232; in the data active = inhibition above about 17%;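 also: 0% = agonist challenge with vehicle and 100% = vehicle alone without agonist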
Starred values were filed as active, the others as inactive; . = no result shown. A selection: hits, their analogues and other compounds. The true share with any hit is near 2.9%.

SMILES	M1 PAM parental	M1 ag parental	CHO parental Ca	CHO-K1 Ca antag	OX1R antag-1	OX1R antag-2	OX1R HTRF conf	CHO-K1 HTRF
Cc1cccn2c(=O)c3cc(C#N)c(=O)n(-c4c(C)n(C)n(-c5ccccc5)c4=O)c3nc12	16	0	3	-10	147*	-19	53	55*
CCCCN(C(=O)c1cc(S(=O)(=O)N2CCCCC2)ccc1Cl)c1c(N)n(CCC)c(=O)[nH]c1=O	-2	0	.	-15	.	.	.	.
Cc1ccc(NC(=O)COc2ccc(/C=N/NC(=O)CSCc3ccccc3)cc2)cc1	0	0	3	-6	17	33	.	.
Cn1c2ccccc2c(=O)c2cc(C#Cc3ccccn3)ccc21	-2	1	-10	-5	90*	29	94*	11
N#Cc1cc(NCC2CCCO2)c([N+](=O)[O-])cc1C#N (stereo not drawn)	18	1	-1	2	126*	-16	51	71*
COCCCNC(=O)C[C@H]1C[C@H](C(=O)N(C(C)C)C(C)C)[C@@]2(C)c3[nH]c4cc(CCC(=O)N(C)C)ccc4c3CCN2C1=O	12	1	-13	-15	4	-7	.	.
O=C(CSc1nnc2ccccn12)NNC(=O)c1ccc([N+](=O)[O-])cc1	-4	1	-9	0	97*	-6	35	36*
COCC(=O)N1CCN(c2ccc([N+](=O)[O-])cc2)CC1	-6	1	-7	6	160*	-6	39	41*
O=C(CSc1ccccn1)N/N=C/c1cccc([N+](=O)[O-])c1	13	1	-9	-5	42	-21	.	.
c1ccc2c(N3CCCCCC3)nc(-c3ccncc3)nc2c1	24	0	-50	-10	88*	-20	41	8
COc1cccc(NC(=O)CN(C)C(=O)c2cccc(S(=O)(=O)N3c4ccccc4CC3C)c2)c1 (stereo not drawn)	2	2	.	3	.	.	.	.
Cc1ccc(C2=N/C(=C\c3cccnc3)C(=O)O2)cc1	1	0	7	-4	0	-1	.	.
Cc1noc(C)c1C(=O)N1CCCC(C(=O)c2cccc(C(F)(F)F)c2)C1 (stereo not drawn)	6	1	-10	6	24	-21	.	.
Cc1ccc(/C(O)=C2/C(=O)C(=O)N(CCN3CCOCC3)C2c2ccccn2)cc1 (stereo not drawn)	11	0	15	-2	82*	-2	24	33*
O=C(NN1C(=O)/C(=C/c2ccc(O)c([N+](=O)[O-])c2)SC1=S)c1ccccc1Cl	17	4	-15	-6	112*	-29	55*	17*
CC(=O)Nc1ccc2c(c1)c1ccccc1n2C(C)=O	10	1	-12	0	78*	0	71*	14
CCC1(c2ccccc2)ON(c2c(Br)cccc2Br)C1=O (stereo not drawn)	-19	0	-10	5	13	-24	.	.
N#Cc1cccn1-c1nccc(-c2cccs2)n1	3	0	-18	7	87*	-9	75*	2
CS(=O)(=O)c1ccc(C(=O)CN2C(=O)NC3(CCCc4ccccc43)C2=O)cc1 (stereo not drawn)	-2	0	-3	-6	15	-5	.	.
O=C(C1CCCO1)N1CCN(S(=O)(=O)c2cccc3nsnc23)CC1 (stereo not drawn)	8	0	-8	-6	96*	-12	41	56*
Cc1c(NC(=O)c2cccc(NC(=O)Cc3ccccc3Cl)c2)c(=O)n(-c2ccccc2)n1C	11	0	.	-12	.	.	.	.
CCOC(=O)c1c(C)[nH]c(C(=O)COC(=O)c2ccc(O)cc2O)c1C	20	1	2	-10	11	-4	.	.
CCOC(=O)c1nn(-c2cccc(Cl)c2)c2nc(Nc3ccccc3)cc(=O)n12	-5	0	0	-8	8	-5	.	.
CCc1ccccc1NC(=O)CNC(=O)CNC(=O)c1cccs1	-14	0	0	9	1	-9	.	.
N#Cc1ccc(OCC(=O)N(C2CCCCC2)C2CCS(=O)(=O)C2)cc1 (stereo not drawn)	0	1	-9	-10	-1	0	.	.
SMILES	M1 PAM parental	M1 ag parental	CHO parental Ca	CHO-K1 Ca antag	OX1R antag-1	OX1R antag-2	OX1R HTRF conf	CHO-K1 HTRF
Cc1ccc(NC(=O)CN(C)S(=O)(=O)c2cccc3cccnc23)cc1F	-5	6	-27	3	22	4	.	.
Cc1cc(C)nc(NC(=O)c2ccc([N+](=O)[O-])o2)n1	27	2	-6	-11	78*	7	36	80*
Cc1cccc(S(=O)(=O)N(C)C[C@H]2OCc3cn(nn3)CCCC(=O)N([C@@H](C)CO)C[C@@H]2C)c1	6	1	.	-3	.	.	.	.
O=C(Nc1cccnc1)c1cnc2ccccc2n1	0	1	-1	-2	109*	-7	43	45*
Cc1ccc2nc(SCC(=O)c3ccc(O)cc3O)[nH]c2c1	6	2	3	-3	81*	3	79*	-5
CCCn1nc([N+](=O)[O-])c(C(C#N)c2nc3ccccc3o2)c(Cl)c1=O (stereo not drawn)	12	3	-15	-7	87*	-1	46	22*
CC(=O)Nc1ccc(NC(=O)C(C)OC(=O)C(C)SCC(=O)Nc2ccc(C)cc2)cc1 (stereo not drawn)	10	1	11	4	82*	-1	75*	3
Cc1ccnc(Sc2ccc([N+](=O)[O-])cn2)n1	-11	0	-3	14	77*	-3	71*	71*
COc1ccc([C@H]2C[C@H](n3cc(-c4ccc(F)cc4)nn3)[C@@H](O)CN2CC2CCCCC2)cc1	19	1	.	-19	.	.	.	.
c1ccc(-n2ncc3c(N4CCN(CCOc5cccc6ccccc56)CC4)ncnc32)cc1	-25	0	-20	1	12	-22	.	.
Cc1cc2nc(-c3ccc(F)cc3)c(CC(C)(C)C)n2c(C)c1Br	11	1	.	-20	.	.	.	.
CC(=O)Nc1ccc(NC(=O)Nc2cccc(Cl)c2)cc1	7	2	-5	-6	-2	-24	.	.
COc1ccc(C2=NN(C(=O)CSC3=NN4CCCC(=O)N=C4S3)C(c3cccc(OC)c3OC)C2)cc1 (stereo not drawn)	15	1	-24	-3	-12	-24	.	.
[O-][n+]1onc2c3ccnnc3ccc21	6	0	-9	-5	150*	1	50	83*
Cc1cc(OCc2cc(C(=O)NC(C)c3c(C)nn(C)c3C)no2)cc(C)c1Cl (stereo not drawn)	16	5	-22	-6	18	6	.	.
Cc1cccc(C)c1-n1nnnc1SCC(=O)N1CCNC1=O	-25	1	.	0	.	.	.	.
COC(=O)c1cc(C)nc2c1C(=O)C(=O)C=C2N1CCOCC1	-6	1	-8	13	99*	-12	79*	114*
CCOC(=O)c1cc2c(=O)n3ccccc3nc2n(CC2CCCO2)c1=NC(=O)/C=C/c1ccccc1 (stereo not drawn)	7	1	-22	-3	119*	-21	46	42*
